Values after ≈ are worked out from the molar mass of the structure shown.
How the values were obtained:
[1] = Growth inhibition of human A549 cells after 72 hrs by MTT assay; format: functional, cell-based; settings: A549, 72 h
How it was run: (§1)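 Monolayers in DMEM with 10% FBS, 2 mM L-glutamine and penicillin/streptomycin, 37 °C, 5% CO2; 5000 cells/well seeded day 0. Compounds added as five 10-fold dilutions (0.01–100 µM), DMSO ≤0.1%, for 72 h. MTT absorbance converted to percentage growth (NIH formulas); IC50 by linear regression between bracketing concentrations, highest concentration reported with ">" when not reached. Quadruplicate points, three experiments.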

[2] = Growth inhibition of human HepG2 cells after 72 hrs by MTT assay; format: functional, cell-based; settings: HepG2, 72 h; how it was run: as §1
[3] = Growth inhibition of human CFPAC-1 cells after 72 hrs by MTT assay; format: functional, cell-based; settings: CFPAC-1, 72 h; how it was run: as §1
[4] = Growth inhibition of human HeLa cells after 72 hrs by MTT assay; format: functional, cell-based; how it was run: as §1
[5] = Growth inhibition of human SW620 cells after 72 hrs by MTT assay; format: functional, cell-based; settings: SW-620, 72 h; how it was run: as §1
[6] = Growth inhibition of human WI38 cells after 72 hrs by MTT assay; format: cell-based; settings: WI-38, 72 h; how it was run: as §1
Staphylococcus aureus = assay: Antibacterial activity against Staphylococcus aureus ATCC 25923 after 16 to 20 hrs by broth microdilution method; format: functional
How it was run: (§2)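 Broth microdilution per CLSI in cation (Ca2+, Mg2+)-adjusted Mueller-Hinton broth; compounds in serial two-fold dilutions, 256–0.25 µg/mL; direct colony suspension inoculum, final 5 x 10^5 CFU/mL; 35 ± 2 °C, 16–20 h, ambient air. MIC is the lowest concentration completely inhibiting visible growth versus growth control; with trailing, endpoint read at ≥80% growth reduction. E. coli ATCC 25922 and P. aeruginosa ATCC 27853 served as QC.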

Enterococcus faecalis = assay: Antibacterial activity against Enterococcus faecalis after 16 to 20 hrs by broth microdilution method; format: functional; how it was run: as §2
Pseudomonas aeruginosa = assay: Antibacterial activity against Pseudomonas aeruginosa ATCC 27853 after 16 to 20 hrs by broth microdilution method; format: functional; how it was run: as §2
Escherichia coli = assay: Antibacterial activity against Escherichia coli ATCC 25925 after 16 to 20 hrs by broth microdilution method; format: functional; settings: read-out: MIC=>80; how it was run: as §2
Acinetobacter baumannii = assay: Antibacterial activity against Acinetobacter baumannii ATCC 19606 after 16 to 20 hrs by broth microdilution method; format: functional; how it was run: as §2
Klebsiella pneumoniae = assay: Antibacterial activity against ESBL-producing Klebsiella pneumoniae ATCC 27736 after 16 to 20 hrs by broth microdilution method; format: functional; how it was run: as §2
A549 = assay: Selectivity index, ratio of IC50 for […] cells to IC50 for human A549 cells; format: functional

Row | SMILES | IC50 [1] | IC50 [2] | IC50 [3] | IC50 [4] | IC50 [5] | IC50 [6] | MIC80 (Staphylococcus aureus) | MIC80 (Enterococcus faecalis) | MIC80 (Pseudomonas aeruginosa) | MIC (Escherichia coli) | MIC80 (Acinetobacter baumannii) | MIC80 (Klebsiella pneumoniae) | Ratio IC50 (A549)
1 | O=c1cc(Cn2cc(CSC(=S)N3CCOCC3)nn2)c2ccc(O)cc2o1 | 70.2 µM | 99.4 µM | 56.3 µM | 40.8 µM | ≥ 100 µM | 59.1 µM | > 256 µg/mL | 32 µg/mL (≈ 76.5 µM) | > 256 µg/mL | > 256 µg/mL | > 256 µg/mL | > 256 µg/mL | –
2 | O=c1cc(Cn2cc(CSC(=S)N3CCNCC3)nn2)c2ccc(O)cc2o1 | 96 µM | > 100 µM | > 100 µM | > 100 µM | > 100 µM | > 100 µM | > 256 µg/mL | 16 µg/mL (≈ 38.3 µM) | > 256 µg/mL | > 256 µg/mL | > 256 µg/mL | > 256 µg/mL | –
3 | O=c1cc(Cn2cc(CCO)nn2)c2ccc(O)cc2o1 | 90.3 µM | > 100 µM | > 100 µM | > 100 µM | > 100 µM | – | – | – | – | – | – | – | –
4 | CCCCCCCCc1cn(Cc2cc(=O)oc3cc(O)ccc23)nn1 | 46 µM | 34.2 µM | 62.6 µM | 35.1 µM | 50.9 µM | 43.4 µM | > 256 µg/mL | 256 µg/mL (≈ 720 µM) | > 256 µg/mL | > 256 µg/mL | > 256 µg/mL | > 256 µg/mL | –
5 | Cc1ccc2nc(-c3ccc(NCc4cn(Cc5cc(=O)oc6cc(O)ccc56)nn4)cc3)sc2c1 | 16.2 µM | 52.8 µM | 10.5 µM | 7.26 µM | 90 µM | – | – | – | – | – | – | – | –
6 | CCCCCCc1ccc(-c2cn(Cc3cc(=O)oc4cc(O)ccc34)nn2)cc1 | 8.87 µM | 9.16 µM | > 100 µM | 8.73 µM | 36.8 µM | 14 µM | > 256 µg/mL | 16 µg/mL (≈ 39.7 µM) | > 256 µg/mL | > 256 µg/mL | > 256 µg/mL | > 256 µg/mL | –
7 | CC(C)(O/N=C(\C(=O)N[C@@H]1C(=O)N2C(C(=O)[O-])=C(C[n+]3ccccc3)CS[C@H]12)c1csc(N)n1)C(=O)O [CEFTAZIDIME] | – | – | – | – | – | – | 64 µg/mL (≈ 117 µM) | 256 µg/mL (≈ 468 µM) | 4 µg/mL (≈ 7.32 µM) | 0.5 µg/mL (≈ 0.915 µM) | 16 µg/mL (≈ 29.3 µM) | > 256 µg/mL | –
8 | O=c1cc(Cn2cc(CNS(=O)(=O)c3ccc(Cl)cc3)nn2)c2ccc(O)cc2o1 | 47.9 µM | 31.4 µM | 81.9 µM | 58.5 µM | > 100 µM | 0.82 µM | – | – | – | – | – | – | –
9 | O=C(O)c1cn(C2CC2)c2cc(N3CCNCC3)c(F)cc2c1=O [CIPROFLOXACIN] | – | – | – | – | – | – | 0.25 µg/mL (≈ 0.754 µM) | 0.5 µg/mL (≈ 1.51 µM) | < 0.125 µg/mL | < 0.125 µg/mL | < 0.125 µg/mL | > 256 µg/mL | –
10 | O=c1cc(Cn2cc(C3CC3)nn2)c2ccc(O)cc2o1 | 91.7 µM | > 100 µM | > 100 µM | > 100 µM | > 100 µM | – | – | – | – | – | – | – | –
11 | CCCC1CCC(c2ccc(-c3cn(Cc4cc(=O)oc5cc(O)ccc45)nn3)cc2)CC1 (centres undefined) | 41 µM | 30.4 µM | 52.8 µM | 34.3 µM | 37.5 µM | 7.91 µM | > 256 µg/mL | 64 µg/mL (≈ 144 µM) | > 256 µg/mL | > 256 µg/mL | > 256 µg/mL | > 256 µg/mL | –
12 | Cc1ccc2c(Cn3cc(CNc4ccc(-c5nc6ccc(C)cc6s5)cc4)nn3)cc(=O)oc2c1 | 46.2 µM | 94.7 µM | 34.9 µM | 51.4 µM | ≥ 100 µM | – | – | – | – | – | – | – | –
13 | O=c1cc(Cn2cc(CCCCO)nn2)c2ccc(O)cc2o1 | > 100 µM | > 100 µM | > 100 µM | > 100 µM | > 100 µM | – | – | – | – | – | – | – | –
14 | CC(C)(C)c1cn(Cc2cc(=O)oc3cc(O)ccc23)nn1 | 67.6 µM | > 100 µM | > 100 µM | 81.1 µM | > 100 µM | – | > 256 µg/mL | 128 µg/mL (≈ 428 µM) | > 256 µg/mL | > 256 µg/mL | > 256 µg/mL | > 256 µg/mL | –
15 | O=c1cc(Cn2cc(CCCCl)nn2)c2ccc(O)cc2o1 | 30.1 µM | > 100 µM | 75.8 µM | 49.6 µM | 59.8 µM | – | – | – | – | – | – | – | –
16 | CC(C)(C)OC(=O)N1CCN(C(=S)SCc2cn(Cc3cc(=O)oc4cc(O)ccc34)nn2)CC1 | 35.4 µM | 56.9 µM | 88.5 µM | 48 µM | > 100 µM | 2.82 µM | – | – | – | – | – | – | –
17 | O=c1cc(Cn2cc(-c3cc(F)cc(F)c3)nn2)c2ccc(O)cc2o1 | 21.1 µM | 38.9 µM | > 100 µM | 27.6 µM | 66.7 µM | – | – | – | – | – | – | – | >4
18 | Cn1c(-c2cn(Cc3cc(=O)oc4cc(O)ccc34)nn2)nc2ccccc21 | > 100 µM | 70.7 µM | 76.5 µM | 49.1 µM | > 100 µM | – | – | – | – | – | – | – | –
19 | Cc1ccc(S(=O)(=O)NCc2cn(Cc3cc(=O)oc4cc(O)ccc34)nn2)cc1 | 46.4 µM | 29.8 µM | 68.9 µM | 55.7 µM | 92.2 µM | 0.03 µM | 256 µg/mL (≈ 600 µM) | 64 µg/mL (≈ 150 µM) | > 256 µg/mL | > 256 µg/mL | > 256 µg/mL | > 256 µg/mL | –
20 | CCCCc1ccc(-c2cn(Cc3cc(=O)oc4cc(O)ccc34)nn2)cc1 | 13.8 µM | 48.4 µM | 69.8 µM | 39 µM | 49.2 µM | – | > 256 µg/mL | 64 µg/mL (≈ 170 µM) | > 256 µg/mL | > 256 µg/mL | > 256 µg/mL | > 256 µg/mL | –
21 | CCCCCCc1cn(Cc2cc(=O)oc3cc(O)ccc23)nn1 | 66.2 µM | 61.6 µM | > 100 µM | 59 µM | > 100 µM | 58.5 µM | – | – | – | – | – | – | –
22 | O=c1cc(Cn2cc(-c3ccc(Br)cc3)nn2)c2ccc(O)cc2o1 | 32.3 µM | 61.1 µM | 52.9 µM | 40.2 µM | 97.7 µM | – | > 256 µg/mL | 256 µg/mL (≈ 643 µM) | > 256 µg/mL | > 256 µg/mL | > 256 µg/mL | > 256 µg/mL | –
23 | O=c1cc(Cn2cc(CCc3ccccc3)nn2)c2ccc(O)cc2o1 | 24.8 µM | 50.5 µM | > 100 µM | 35.1 µM | 84.4 µM | – | – | – | – | – | – | – | >4
24 | CCCCCc1ccc(-c2cn(Cc3cc(=O)oc4cc(O)ccc34)nn2)cc1 | 13.7 µM | 27.3 µM | 50.4 µM | 24.6 µM | 39.6 µM | – | > 256 µg/mL | 8 µg/mL (≈ 20.5 µM) | > 256 µg/mL | > 256 µg/mL | > 256 µg/mL | > 256 µg/mL | –
25 | CC(O)c1cn(Cc2cc(=O)oc3cc(O)ccc23)nn1 (centres undefined) | > 100 µM | > 100 µM | > 100 µM | > 100 µM | > 100 µM | – | – | – | – | – | – | – | –
26 | O=c1cc(Cn2cc(CCCO)nn2)c2ccc(O)cc2o1 | 96.2 µM | > 100 µM | > 100 µM | 90.2 µM | > 100 µM | – | – | – | – | – | – | – | –
27 | O=c1cc(Cn2cc(CNS(=O)(=O)c3ccc([N+](=O)[O-])cc3)nn2)c2ccc(O)cc2o1 | > 100 µM | > 100 µM | > 100 µM | > 100 µM | > 100 µM | < 0.01 µM | > 256 µg/mL | 256 µg/mL (≈ 560 µM) | > 256 µg/mL | > 256 µg/mL | > 256 µg/mL | > 256 µg/mL | –
28 | O=c1cc(Cn2cc(CNS(=O)(=O)c3ccc(F)cc3Cl)nn2)c2ccc(O)cc2o1 | 91.9 µM | 74.8 µM | > 100 µM | 74.9 µM | > 100 µM | 1.45 µM | > 256 µg/mL | 32 µg/mL (≈ 68.8 µM) | > 256 µg/mL | > 256 µg/mL | > 256 µg/mL | > 256 µg/mL | –
29 | O=c1cc(Cn2cc(CNS(=O)(=O)c3ccc(F)cc3)nn2)c2ccc(O)cc2o1 | 88.5 µM | 76.7 µM | > 100 µM | > 100 µM | > 100 µM | 24.9 µM | > 256 µg/mL | 64 µg/mL (≈ 149 µM) | > 256 µg/mL | > 256 µg/mL | > 256 µg/mL | > 256 µg/mL | –

— ChEMBL document CHEMBL3875169, “Synthesis, in vitro anticancer and antibacterial activities and in silico studies of new 4-substituted 1,2,3-triazole-coumarin hybrids” (Eur J Med Chem, 2016)
